Data published in PMC10634270 (ACS Omega, 2023).

How the values were obtained:
Hs27 fibroblasts = assay: Cell viability MTT assay on Hs27 fibroblasts; type: cell-based, human; conditions: for cytotoxicity against Hs27 fibroblasts (in words): either human cell line
Outline: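 In vitro viability screen on Hs27 human fibroblasts, the same cells that serve as hosts in the parasite proliferation assay. IC50 is reported with confidence intervals.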

HeLa wt cells = assay: Cell viability MTT assay on HeLa wt cells; type: cell-based, human; conditions: for cytotoxicity against HeLa cells (in words): either human cell line
[1] = Antioxidant ABTS decolorization assay; conditions: relative to ascorbic acid
Outline: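 Antioxidant capacity is read as ABTS radical decolorization. It is expressed relative to ascorbic acid as ascorbic acid equivalents in mol mol–1. Values are given with standard deviation.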

[2] = Stability experiments in DMSO; type: physicochemical; conditions: up to 40 °C, over 24 h

| Compound | cytotoxicity against Hs27 fibroblasts (in words) (Hs27 fibroblasts) | cytotoxicity against HeLa cells (in words) (HeLa wt cells) | ascorbic acid equivalent antioxidant capacity (AEAC) [1] | also measured |
| --- | --- | --- | --- | --- |
| COc1cc(C)cc2oc(-c3ccc(C(F)(F)F)cc3)cc(=O)c12 [8ad, 5-Methoxy-7-methyl-2-(4-(trifluoromethyl)phenyl)-4H-chromen-4-one] | noncytotoxic | noncytotoxic | – | – |
| COc1cc(OC)c2c(=O)cc(-c3ccc(C(F)(F)F)cc3)oc2c1 [8bd, 5,7-Dimethoxy-2-(4-(trifluoromethyl)phenyl)-4H-chromen-4-one] | noncytotoxic | noncytotoxic | – | – |
| COc1ccc(-c2cc(=O)c3c(OC)cc(C)c(-c4c(C)cc(OC)c5c(=O)cc(-c6ccc(OC)cc6)oc45)c3o2)cc1 [9aa, rac-5,5′-Dimethoxy-2,2′-bis(4-methoxyphenyl)-7,7′-dimethyl-4H,4′H-[8,8′-bichromene]-4,4′-dione] | – | – | 0.25 equiv ascorbic acid [mol mol^–1] | – |
| COc1cc(C)c(-c2c(C)cc(OC)c3c(=O)cc(-c4ccc(N(C)C)cc4)oc23)c2oc(-c3ccc(N(C)C)cc3)cc(=O)c12 [9ac, rac-2,2′-Bis(4-(dimethylamino)phenyl)-5,5′-dimethoxy-7,7′-dimethyl-4H,4′H-[8,8′-bichromene]-4,4′-dione] | – | – | 0.197 equiv ascorbic acid [mol mol^– | stability in DMSO [2]: stable |
| COc1cc(C)c(-c2c(C)cc(OC)c3c(=O)cc(-c4ccc(C(F)(F)F)cc4)oc23)c2oc(-c3ccc(C(F)(F)F)cc3)cc(=O)c12 [9ad, rac-5,5′-Dimethoxy-7,7′-dimethyl-2,2′-bis(4-(trifluoromethyl)phenyl)-4H,4′H-[8,8′-bichromene]-4,4′-dione] | noncytotoxic | noncytotoxic | – | – |
| COc1cc(OC)c2c(=O)cc(-c3ccc(C(F)(F)F)cc3)oc2c1-c1c(OC)cc(OC)c2c(=O)cc(-c3ccc(C(F)(F)F)cc3)oc12 [9bd, rac-5,5′,7,7′-Tetramethoxy-2,2′-bis(4-(trifluoromethyl)phenyl)-4H,4′H-[8,8′-bichromene]-4,4′-dione] | noncytotoxic | noncytotoxic | – | – |
| Cc1cc(O)c2c(=O)cc(-c3ccc(N(C)C)cc3)oc2c1-c1c(C)cc(O)c2c(=O)cc(-c3ccc(N(C)C)cc3)oc12 [compound 11, rac-2,2′-Bis(4-(dimethylamino)phenyl)-5,5′-dihydroxy-7,7′-dimethyl-4H,4′H-[8,8′-bichromene]-4,4′-dione] | – | – | 0.037 equiv ascorbic acid [mol mol^– | IC50 (Hs27 fibroblasts; Homo sapiens, HS27, 24 h, read-out: IC50 (Hs27)): > 200 µM; IC50 (HeLa wt cells; Homo sapiens, HeLa, 48 h, read-out: IC50 (HeLa)): > 100 µM |
